Laboratory results: ChEMBL document CHEMBL1134638, “Synthetic 2-aroylindole derivatives as a new class of potent tubulin-inhibitory, antimitotic agents” (J Med Chem, 2001)
In brackets after ≈: the same amount, converted by molar mass.

What was measured:
Tumor Cell line = experiment: Mean cytotoxicity against a panel of human tumor cell lines; format: functional
Method in brief: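 Modified propidium iodide assay quantifying dead cells by DNA/RNA staining, run on a human tumor cell panel (breast, colon, stomach, lung, melanoma, ovary, renal, soft tissue lines). Growth inhibition expressed as % T/C; IC70 per line from concentration-viability plots. Mean IC70 is the geometric mean across lines; unreached values set to the lowest or highest concentration tested.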

Tubulin beta chain [1] = biological target: T1, Tubulin beta chain (Bos taurus, UniProt Q6B856); experiment: Inhibition of tubulin polymerization.; format: functional
T1 sequence (Q6B856 whole entry): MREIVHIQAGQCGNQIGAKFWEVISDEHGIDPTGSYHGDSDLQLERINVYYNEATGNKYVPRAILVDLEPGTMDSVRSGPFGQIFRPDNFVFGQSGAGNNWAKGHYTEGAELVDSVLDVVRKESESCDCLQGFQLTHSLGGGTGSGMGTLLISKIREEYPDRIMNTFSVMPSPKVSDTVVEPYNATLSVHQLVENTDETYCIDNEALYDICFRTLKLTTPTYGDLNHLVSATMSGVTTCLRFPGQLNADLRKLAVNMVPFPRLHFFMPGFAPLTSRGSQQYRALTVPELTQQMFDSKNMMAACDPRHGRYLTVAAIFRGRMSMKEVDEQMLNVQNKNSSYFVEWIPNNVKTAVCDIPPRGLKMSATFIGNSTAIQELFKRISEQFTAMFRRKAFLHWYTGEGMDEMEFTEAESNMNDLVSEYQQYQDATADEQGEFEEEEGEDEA

SK-OV-3 [2] = experiment: In vitro inhibitory activity against SK-OV-3 cells using XTT proliferation assay.; format: functional, cell-based; settings: Homo sapiens
Method in brief: (§1)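 XTT proliferation assay measuring cellular metabolic activity after 48 h incubation with compound. Compounds dissolved in DMSO at 1 mg/mL stock. IC50 or estimates obtained by nonlinear regression. Each experiment at least in duplicate.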

HeLa [3] = experiment: In vitro inhibitory activity against HeLa/KB cells using XTT proliferation assay.; format: functional, cell-based; settings: Homo sapiens; method in brief: as §1
HeLa [4] = experiment: In vitro inhibitory activity against HeLa/KB cells using XTT proliferation assay; format: functional, cell-based; settings: Homo sapiens; method in brief: as §1
SK-OV-3 [5] = experiment: In vitro inhibitory activity against SK-OV-3 cells using XTT proliferation assay; format: functional, cell-based; settings: Homo sapiens; method in brief: as §1
Tubulin beta chain [6] = biological target: T1, Tubulin beta chain; experiment: Inhibition of tubulin polymerization; format: functional
Method in brief: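 Bovine brain tubulin with MAPs, prepared by polymerization/depolymerization cycles (0.8 mg/mL), incubated with compound (4 µg/mL for screening, a concentration range for IC50). Run in PEM buffer pH 6.6 with 1 mM GTP at 37 °C for 1 h. Microtubules collected on 0.22 µm filters, stained with amido black, eluted, absorbance read at 600 nm.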

[7] = biological target: Tubulin beta chain (Bos taurus) (UniProt Q6B856)
Sequence of Tubulin beta chain (Bos taurus) (Q6B856 whole entry): as above

[8] = biological target: Tubulin beta chain (Bos taurus) (UniProt Q6B856); remark: listed apart in the source
Tubulin = Tubulin (Bos taurus, UniProt Q6B856+Q862L2+Q862F3); experiment: Inhibition of tubulin polymerization; No effect at a concentration up to 10 uM; format: functional

Structure (SMILES) | IC50 (Tubulin beta chain [1]) [µM] | IC50 (SK-OV-3 [2]) [µM] | IC50 (HeLa [3]) [µM] | further results
COc1ccc2[nH]c(C(=O)c3ccc(Br)cc3)cc2c1 | 4.3 | 0.91 | 0.91 | IC70 (Tumor Cell line): 2.56 µg/mL (≈ 7.75 µM)
COc1ccc2[nH]c(C(=O)c3cccc(SC(F)(F)F)c3)cc2c1 | – | – | – | IC50 (HeLa [4]): 0.88 µM; IC50 (SK-OV-3 [5]): 0.63 µM; IC50 (Tubulin beta chain [6]): > 10 µM
COc1ccc2[nH]c(C(=O)c3cccc(N)c3C)cc2c1 | > 10 | 11.4 | 11.4 | –
CC[C@]1(O)C[C@H]2CN(CCc3c([nH]c4ccccc34)[C@@](C(=O)OC)(c3cc4c(cc3OC)N(C=O)[C@H]3[C@@](O)(C(=O)OC)[C@H](OC(C)=O)[C@]5(CC)C=CCN6CC[C@]43[C@@H]65)C2)C1 | – | – | – | GTPase Activity [7]: 0.09; GTPase Activity [8]: 5.3
COc1ccc(C(=O)c2cc3cc(OC)ccc3[nH]2)c(OC)c1 | 5.6 | 1.03 | 0.1 | IC70 (Tumor Cell line): 1.74 µg/mL (≈ 5.59 µM)
COc1ccc2[nH]c(C(=O)c3ccc(OC)c(OC)c3)cc2c1 | 0.81 | 1.64 | 1.32 | –
COc1cccc(C(=O)c2cc3cc(C)ccc3[nH]2)c1 | > 10 | > 12.1 | > 12.1 | –
COc1ccc2[nH]c(C(=O)c3ccccc3F)cc2c1 | 1 | 0.74 | 0.37 | –
COc1ccc2[nH]c(C(=O)c3ccc(F)cc3)cc2c1 | – | 7.43 | 5.57 | –
COc1ccc2[nH]c(C(=O)c3cccc(O)c3)cc2c1 | 0.66 | 0.22 | 0.22 | –
COc1ccc2[nH]c(C(=O)c3c(F)cccc3F)cc2c1 | – | 8.7 | 6.96 | IC50 (Tubulin): No effect
COc1ccc2[nH]c(C(=O)c3ccccc3C)cc2c1 | 4.8 | 0.38 | 1.21 | –
COc1cc(OC)c(OC)c(C(=O)c2cc3cc(OC)ccc3[nH]2)c1 | – | 9.37 | 8.79 | IC50 (Tubulin): No effect
COc1ccc2[nH]c(C(=O)c3cccc(C(F)(F)F)c3)cc2c1 | 1.5 | 0.03 | 0.03 | –
COc1ccc2[nH]c(C(=O)c3cccc(N)c3)cc2c1 | 0.99 | 0.23 | 0.34 | –
COc1ccc2[nH]c(C(=O)c3ccccc3[N+](=O)[O-])cc2c1 | > 10 | > 10.8 | > 10 | –
COc1ccc2[nH]c(C(=O)c3cccc(F)c3)cc2c1 | 0.39 | 0.015 | 0.026 | –
COc1ccccc1C(=O)c1cc2cc(C)ccc2[nH]1 | 3.5 | 0.75 | 0.38 | IC70 (Tumor Cell line): 2.03 µg/mL (≈ 7.65 µM)
COc1ccc2[nH]c(C(=O)c3cccc(OC(F)(F)F)c3)cc2c1 | 1.7 | 0.21 | 0.27 | –
COc1ccc2[nH]c(C(=O)c3ccc(OC)c(OC)c3OC)cc2c1 | > 10 | 0.088 | 0.059 | IC70 (Tumor Cell line): 0.73 µg/mL (≈ 2.14 µM)
COc1ccc2[nH]c(C(=O)c3cccc(OC)c3OC)cc2c1 | > 10 | 3.2 | 6.4 | –
COc1ccc2[nH]c(C(=O)c3ccccc3N)cc2c1 | 6.7 | 3.76 | 3.76 | IC70 (Tumor Cell line): 1.44 µg/mL (≈ 5.41 µM)
COc1ccc2[nH]c(C(=O)c3ccc(Cl)c(Cl)c3)cc2c1 | 2.5 | 0.1 | 0.1 | IC70 (Tumor Cell line): 1.34 µg/mL (≈ 4.19 µM)
COc1ccc2[nH]c(C(=O)c3ccc(Cl)cc3)cc2c1 | 5 | 1.75 | 3.5 | –

Structure (SMILES) | IC50 (Tubulin beta chain [1]) [µM] | IC50 (SK-OV-3 [2]) [µM] | IC50 (HeLa [3]) [µM] | further results
COc1ccc2[nH]c(C(=O)c3ccc(C)cc3)cc2c1 | 1.5 | 1.88 | 0.38 | –
COc1ccc2[nH]c(C(=O)c3cccc(SC(F)F)c3)cc2c1 | – | – | – | IC50 (HeLa [4]): 0.39 µM; IC50 (SK-OV-3 [5]): 0.36 µM; IC50 (Tubulin beta chain [6]): 2.1 µM
COc1ccc2[nH]c(C(=O)c3cccc(OC)c3[N+](=O)[O-])cc2c1 | > 10 | > 9.8 | > 9.8 | –
COc1ccc2[nH]c(C(=O)c3c(F)cccc3Cl)cc2c1 | > 10 | > 10.5 | > 10.5 | –
COc1ccc2[nH]c(C(=O)c3ccc(C(C)(C)C)cc3)cc2c1 | – | > 10.4 | > 10.4 | IC50 (Tubulin): No effect
COc1ccc2[nH]c(C(=O)c3cccc([N+](=O)[O-])c3)cc2c1 | 0.85 | 0.1 | 0.1 | IC70 (Tumor Cell line): 1.4 µg/mL (≈ 4.73 µM)
COc1ccc2[nH]c(C(=O)c3cccc4ccccc34)cc2c1 | – | – | – | IC70 (Tumor Cell line): 0.88 µg/mL (≈ 2.92 µM)
CCCCCOc1ccc(C(=O)c2cc3cc(OC)ccc3[nH]2)cc1 | – | > 9.5 | > 9.5 | IC50 (Tubulin): No effect
COc1cc2c(c(OC)c1OC)-c1ccc(OC)c(=O)cc1[C@@H](NC(C)=O)CC2 [COLCHICINE] | – | 0.02 | 0.023 | –
COc1cc(C(=O)c2cc3ccccc3[nH]2)cc(OC)c1OC | – | 9.64 | 6.42 | IC50 (Tubulin): No effect
CCCc1ccc(C(=O)c2cc3cc(OC)ccc3[nH]2)cc1 | > 10 | > 10.9 | > 10.9 | –
CCc1ccc(C(=O)c2cc3cc(OC)ccc3[nH]2)cc1 | > 10 | 11.5 | 8.9 | –
COc1cc(OC)cc(C(=O)c2cc3cc(OC)ccc3[nH]2)c1 | 0.81 | 0.019 | 0.019 | –
COc1ccc2c(c1)cc(C(=O)c1ccccc1)n2CCN1CCOCC1 | – | – | – | IC70 (Tumor Cell line): 2.95 µg/mL (≈ 8.09 µM)
COc1ccc2[nH]c(C(=O)c3cc(C)ccc3C)cc2c1 | 5.2 | 0.72 | 0.72 | –
COc1ccccc1C(=O)c1cc2ccccc2[nH]1 | > 10 | > 12.7 | > 12.7 | –
CC(=O)O[C@H]1C(=O)[C@@]2(C)[C@H]([C@H](OC(=O)c3ccccc3)[C@]3(O)C[C@H](OC(=O)[C@H](O)[C@@H](NC(=O)c4ccccc4)c4ccccc4)C(C)=C1C3(C)C)[C@]1(OC(C)=O)CO[C@@H]1C[C@@H]2O | – | – | – | GTPase Activity [7]: 1.4; GTPase Activity [8]: 3.3
COc1ccc(C(=O)c2cc3cc(OC)ccc3[nH]2)cc1 | – | 11.4 | 11.4 | IC50 (Tubulin): No effect
COc1cc(C(=O)c2cc3cc(C)ccc3[nH]2)cc(OC)c1OC | 0.86 | 0.03 | 0.03 | IC70 (Tumor Cell line): 1.17 µg/mL (≈ 3.6 µM)
CCCC(=O)Oc1cccc(C(=O)c2cc3cc(OC)ccc3[nH]2)c1 | 0.85 | 0.24 | 0.27 | –
COc1ccc2[nH]c(C(=O)c3cccc(OCc4ccccc4)c3)cc2c1 | – | > 8.6 | > 8.6 | IC50 (Tubulin): No effect
COc1ccc2[nH]c(C(=O)c3ccccc3OC)cc2c1 | 1.29 | 0.11 | 0.036 | IC70 (Tumor Cell line): 0.35 µg/mL (≈ 1.24 µM)
COc1ccc2[nH]c(C(=O)c3cccc([N+](=O)[O-])c3C)cc2c1 | > 10 | > 10.3 | > 10.3 | –
